# Assay results pooled from the literature.
# Each line is one published result; the experiments were not run side by side.
SMILES,organism,test,system,setting,quantity,value
O=C1NN=C(N=Cc2ccc(O)c(O)c2)C1=NNn1c(-c2ccccc2)nc2ccccc2c1=O,Monascus purpureus,"microbial growth, broth dilution",,,MIC,53.5 µM
CCOC(=O)c1c(NC(=O)c2c(F)c(F)c(F)c(F)c2F)sc2c1CCN(C(=O)OC(C)(C)C)C2,Mycobacterium tuberculosis,"microbial growth, resazurin",H37RV,7 days,MIC,> 100 µM
CC1=NN(CNC(=O)c2ccccc2)C(=O)C1=NNn1c(-c2ccccc2)nc2ccccc2c1=O,Monascus purpureus,"microbial growth, broth dilution",,,MIC,104 µM
COc1ccc(Nc2nc(-c3cccs3)nc3ccccc23)cc1,Trypanosoma cruzi,"parasite growth, imaging",U2OS,"intracellular, amastigote",IC50,5.87 µM
O=C(N[C@@H](Cc1ccccc1)C(=O)c1nc2ccccc2s1)[C@H](Cc1ccccc1)NC(=O)N1CCOCC1,Trypanosoma cruzi,parasite growth,TULAHUEN,"intracellular, amastigote",IC50,17.5 µM
c1ccc(C2CCN(c3nc(-c4ccn[nH]4)nc4ccccc34)C2)nc1 (centres unmarked),Trypanosoma cruzi,"parasite growth, imaging",U2OS,"intracellular, amastigote",IC50,14.3 µM
CC1(C)S[C@@H]2[C@H](NC(=O)[C@H](N)c3ccccc3)C(=O)N2[C@H]1C(=O)O,Plesiomonas shigelloides,"microbial growth, agar dilution",,26.93 µM,inhibition,100%
CCOC(=O)c1c(NC(=O)c2c(F)c(F)c(F)c(F)c2F)sc2c1CCCC2,Mycobacterium tuberculosis,"microbial growth, resazurin",H37RV,,IC50,13 µM
CC1=NN(CNc2ccc(C(=O)O)cc2)C(=O)C1=NNn1c(-c2ccccc2)nc2ccccc2c1=O,Monascus purpureus,"microbial growth, broth dilution",,,MIC,101 µM
Cn1cc(-c2nc(N3CCC(c4ccccn4)C3)c3ccccc3n2)cn1 (centres unmarked),Trypanosoma cruzi,"parasite growth, imaging",U2OS,"intracellular, amastigote",IC50,2.57 µM
CCCCNC(=O)c1c(N)sc2c1CCN(CC)C2,Mycobacterium tuberculosis,"microbial growth, resazurin",H37RV,,IC50,> 300 µM
N#Cc1cccc(-c2nc(N3CCC(c4ccccn4)C3)c3ccccc3n2)c1 (centres unmarked),Trypanosoma cruzi,"parasite growth, imaging",U2OS,"intracellular, amastigote",IC50,6.92 µM
Cc1cc2nc(C(=O)N3CCNCC3)cc(-c3ccccc3Cl)c2c(C)c1-c1ccncc1,Mycobacterium tuberculosis,microbial growth,H37RV,,MIC90,10 µM
CCOC(=O)c1cc(-c2ccccc2)sc1NC(=O)c1cc(C(F)(F)F)cc(C(F)(F)F)c1,Mycobacterium tuberculosis,"microbial growth, resazurin",H37RV,,MIC,> 200 µM
O=C(O)c1cn(C2CC2)c2cc(N3CCNCC3)c(F)cc2c1=O,Monascus purpureus,"microbial growth, broth dilution",,,MIC,6.25 µM
[H]/N=C(/N)N[C@H]1[C@H](O)[C@@H](O)[C@H](O[C@@H]2O[C@@H](C)[C@](O)(C=O)[C@H]2O[C@@H]2O[C@@H](CO)[C@H](O)[C@@H](O)[C@@H]2NC)[C@@H](N/C(N)=N\[H])[C@@H]1O,Mycobacterium tuberculosis,"microbial growth, disc diffusion",ATCC25177,"10 µg/disc, 12 days",inhibition zone,40 mm
Cc1ccc2nc(-c3ccc(Cl)cc3)cn2c1,Trypanosoma cruzi,parasite growth,TULAHUEN,"6 days, intracellular, amastigote",EC90,> 5 µM
c1ccc(-c2nc(N3CCC(c4ccccn4)C3)c3ccccc3n2)cc1 (centres unmarked),Trypanosoma cruzi,"parasite growth, imaging",U2OS,"intracellular, amastigote",IC50,4.82 µM
COc1ccccc1CNC(=O)c1cc(-c2ccccc2)sc1N,Mycobacterium tuberculosis,"microbial growth, resazurin",H37RV,,MIC,> 200 µM
CC(C)(C)c1nc(N2CCCCC2)c2ccccc2n1,Trypanosoma cruzi,"parasite growth, imaging",U2OS,"intracellular, amastigote",IC50,21.5 µM
CCOC(=O)c1cc(-c2ccccc2)sc1NC(=O)c1c(F)c(F)c(F)c(F)c1F,Mycobacterium tuberculosis,"microbial growth, resazurin",H37RV,,MIC,> 200 µM
c1ccc2c(N3CCCCC3)nc(-n3cccn3)nc2c1,Trypanosoma cruzi,"parasite growth, imaging",U2OS,"intracellular, amastigote",IC50,8.96 µM
CCOC(=O)c1c(NC(=O)c2ccccc2)sc2c1CCN(C(=O)OC(C)(C)C)C2,Mycobacterium tuberculosis,"microbial growth, resazurin",H37RV,,MIC,> 200 µM
